The target of one test is T1, Galanin receptor type 2 (Homo sapiens, UniProt O43603).
T1 sequence (O43603 whole entry): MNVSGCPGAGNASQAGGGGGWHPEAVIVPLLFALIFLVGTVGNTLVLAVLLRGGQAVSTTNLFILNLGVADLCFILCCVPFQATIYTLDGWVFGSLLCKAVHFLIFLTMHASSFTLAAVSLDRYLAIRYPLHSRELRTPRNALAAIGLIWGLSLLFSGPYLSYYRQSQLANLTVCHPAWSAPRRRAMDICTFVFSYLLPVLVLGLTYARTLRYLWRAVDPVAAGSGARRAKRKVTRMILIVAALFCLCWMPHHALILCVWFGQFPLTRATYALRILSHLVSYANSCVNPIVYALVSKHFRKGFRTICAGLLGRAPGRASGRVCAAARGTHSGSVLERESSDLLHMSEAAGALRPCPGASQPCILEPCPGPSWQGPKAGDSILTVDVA
Put plainly: Displacement of [125I]galanin from GalR2 by gamma counting. In outline: (§1)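 Full-curve competition over 10 nM–100 μM, with a rat galanin control on every plate. Compounds were diluted in 20% DMSO. Membranes were GalR1 2.5 μg or GalR2 5 μg, with 125I porcine galanin at 0.1 nM (GalR1) or 0.15 nM (GalR2), 1 h at room temperature. Filtration, washing and γ-counting followed. IC50 came from a nonlinear one-site competition fit, reported only when the curve bottom fell below 35% of total binding.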

The target of test [1] is T2, Galanin receptor type 1 (Homo sapiens, UniProt P47211).
T2 sequence (P47211 whole entry): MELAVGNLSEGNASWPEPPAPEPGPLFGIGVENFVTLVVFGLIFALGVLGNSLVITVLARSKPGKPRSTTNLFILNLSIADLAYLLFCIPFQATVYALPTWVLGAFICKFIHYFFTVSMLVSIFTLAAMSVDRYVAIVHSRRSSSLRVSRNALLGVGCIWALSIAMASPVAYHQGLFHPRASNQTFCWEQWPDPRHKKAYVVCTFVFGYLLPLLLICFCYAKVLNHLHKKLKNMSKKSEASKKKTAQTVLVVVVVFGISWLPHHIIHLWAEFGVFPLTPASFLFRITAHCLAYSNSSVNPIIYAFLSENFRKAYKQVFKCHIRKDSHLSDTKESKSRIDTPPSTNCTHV
In words: Displacement of [125I]galanin from GalR1 at 100 uM by gamma counting.

For test [2], the target named is T3, Galanin receptor type 2 (Homo sapiens) (UniProt O43603).
T3 sequence (whole entry): T1 sequence (O43603 whole entry)
In words: Displacement of [125I]galanin from GalR2 at 1 uM by gamma counting. In outline: (§2)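 Single-point screen at 1 and 10 μM, in duplicate, with two screens per receptor. Final 125I porcine galanin was 0.1 nM (GalR1) or 0.15 nM (GalR2). Incubation 1 h, room temperature. Filtration through PEI-treated glass fibre, cold PBS/Triton washes, γ-counting.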

The target of test [3] is T3, Galanin receptor type 2 (Homo sapiens). In words: Displacement of [125I]galanin from GalR2 at 10 uM by gamma counting. In outline: as §2
Test [4] addresses T2, Galanin receptor type 1. In words: Displacement of [125I]galanin from GalR1 by gamma counting. In outline:
as §1

pIC50: −log10 of the molar value.

In the case of `COc1ccc(Nc2nc(Nc3cccc(OC(F)F)c3)cc(N3CCCCC3)n2)cc1`, at Galanin receptor type 2, the negative-log IC50 (pIC50) was 6.27. Also, the IC50 result on Galanin receptor type 1 [1] is listed as “Not Active”. Also, the inhibition in test [2] and in test [3] was more than 50% in each case.
Regarding `Cc1c(F)cccc1Nc1cc(N2CCCCC2)nc(N2CCCN(c3ncccc3C(F)(F)F)CC2)n1`, the values for the pIC50 at Galanin receptor type 1 [4] and on Galanin receptor type 2 were 5.89 and 6.25, respectively. For the same molecule, the inhibition in test [2] and in test [3] was more than 50% throughout.
Take `COc1ccc(Nc2cc(N3CCCCC3)nc(N3CCCN(c4ncccc4C(F)(F)F)CC3)n2)cc1F`: the results for the pIC50 at Galanin receptor type 1 [4] and on Galanin receptor type 2 were 5.20 and 5.69, respectively. Moreover, the inhibition in test [2] and in test [3] was more than 50% throughout.
As to `COc1ccc(Nc2nc(Nc3ccc(F)c(Cl)c3)cc(N3CCCCC3)n2)cc1`, the pIC50 on Galanin receptor type 2 was 5.38. The IC50 entry at Galanin receptor type 1 [1] is given as “Not Active”. The inhibition in test [2] and in test [3] was more than 50% in each case.
As for `COc1ccc(Nc2nc(Nc3ccc(OC)c(F)c3)cc(N3CCCCC3)n2)cc1`, on Galanin receptor type 2, the negative logarithm of the IC50 (pIC50) was 6.37. Moreover, the IC50 entry at Galanin receptor type 1 [1] was “Not Active”. Also, the inhibition in test [2] and in test [3] was more than 50% each time.
In the case of `COc1ccc(Nc2nc(Nc3ccc(OC)c(F)c3)cc(N3CCCN(C(=O)OC(C)(C)C)CC3)n2)cc1`, the pIC50 is 5.55 on Galanin receptor type 1 [4] and 5.04 at Galanin receptor type 2. Also, the inhibition in test [2] and in test [3] was more than 50% throughout.
As for `COc1ccc(Nc2cc(Nc3cccc(OC(F)F)c3)nc(NC3CCCCC3)n2)cc1`, the pIC50 at Galanin receptor type 1 [4] is 5.30; at Galanin receptor type 2, 6.11. Moreover, the inhibition in test [2] and in test [3] was more than 50% throughout.
As to `COc1ccc(Nc2cc(N3CCN(c4ccccc4)CC3)nc(N3CCCC3)n2)cc1`, the pIC50 on Galanin receptor type 1 [4] is 4.89; on Galanin receptor type 2 it was 5.47. Moreover, the inhibition in test [2] and in test [3] was more than 50% throughout.
Regarding `COc1ccc(Nc2cc(Nc3cccc(OC)c3)nc(N3CCCC3)n2)cc1`, the results for the pIC50 on Galanin receptor type 1 [4] and on Galanin receptor type 2 were 5.34 and 6.03, respectively. For the same molecule, the inhibition in test [2] and in test [3] was more than 50% in each case.
For `COc1ccc(Nc2nc(Nc3cc(C)ccc3C)cc(N3CCCCC3)n2)cc1`, the pIC50 at Galanin receptor type 2 is 6.36. Moreover, the IC50 entry on Galanin receptor type 1 [1] is reported as “Not Active”. Besides, the inhibition in test [2] and in test [3] was more than 50% throughout.
Molecule `CCN(CC)c1cc(Nc2ccc(OC)c(F)c2)nc(Nc2ccc(OC)cc2)n1` had a pIC50 on Galanin receptor type 2 of 5.55. The IC50 result at Galanin receptor type 1 [1] was “Not Active”. The inhibition in test [2] and in test [3] was more than 50% throughout.
`FC(F)(F)Oc1cccc(Nc2cc(Nc3ccccc3)nc(N3CCCCC3)n2)c1`: the pIC50 at Galanin receptor type 1 [4] was 4.46; on Galanin receptor type 2 it was 5.18. In addition, the inhibition in test [2] and in test [3] was more than 50% each time.
For the molecule `Cc1ccc(C)c(Nc2cc(Nc3ccccc3)nc(N3CCCCC3)n2)c1`, the pIC50 at Galanin receptor type 2 is 5.34. For the same molecule, the IC50 result on Galanin receptor type 1 [1] was “Not Active”. The inhibition in test [2] and in test [3] was more than 50% each time.
For the molecule `COc1ccc(Nc2cc(Nc3ccccc3)nc(N3CCCCC3)n2)cc1`, the pIC50 was 5.07 on Galanin receptor type 1 [4] and 5.96 on Galanin receptor type 2. Besides, the inhibition in test [2] and in test [3] was more than 50% throughout.
Consider `FC(F)Oc1ccc(Nc2cc(Nc3ccccc3)nc(N3CCCCC3)n2)cc1`, for which the negative logarithm of the IC50 (pIC50) on Galanin receptor type 2 was 5.47. Besides, the IC50 entry on Galanin receptor type 1 [1] was “Not Active”. The inhibition in test [2] and in test [3] was more than 50% each time.
For `COc1ccc(Nc2nc(Nc3ccc(OC)c(F)c3)cc(N3CCCC(C)C3)n2)cc1` (stereo not given), the pIC50 is 5.17 at Galanin receptor type 1 [4] and 5.87 on Galanin receptor type 2. Further, the inhibition in test [2] and in test [3] was more than 50% in each case.
Take `COc1ccc(Nc2nc(Nc3ccc(C)cc3C)cc(N3CCCCC3)n2)cc1`: the pIC50 at Galanin receptor type 2 was 5.93. The IC50 result at Galanin receptor type 1 [1] is reported as “Not Active”. The inhibition in test [2] and in test [3] was more than 50% in each case.
As for `COc1ccc(Nc2cc(N3CCCCC3)nc(N3CCCN(c4ncccc4C(F)(F)F)CC3)n2)cc1`, the pIC50 was 5.47 on Galanin receptor type 1 [4] and 5.72 at Galanin receptor type 2. Moreover, the inhibition in test [2] and in test [3] was more than 50% each time.
For the molecule `COc1ccc(Nc2cc(Nc3ccccc3)nc(N3CCCCC3)n2)cc1F`, the pIC50 was 5.17 at Galanin receptor type 1 [4] and 5.06 on Galanin receptor type 2. The inhibition in test [2] and in test [3] was more than 50% in each case.
As for `COc1ccc(Nc2cc(Nc3cccc(OC)c3)nc(NC3CCCCC3)n2)cc1`, the pIC50 was 5.25 on Galanin receptor type 1 [4] and 5.76 at Galanin receptor type 2. For the same molecule, the inhibition in test [2] and in test [3] was more than 50% throughout.
On to `COc1ccc(Nc2cc(Nc3ccc(OC)cc3)nc(N3CCCC3)n2)cc1`, for which the pIC50 on Galanin receptor type 2 was 5.09. In addition, at Galanin receptor type 1 [1], the IC50 result is listed as “Not Active”. Moreover, the inhibition in test [2] and in test [3] was more than 50% each time.
With `FC(F)Oc1cccc(Nc2cc(Nc3ccccc3)nc(N3CCCCC3)n2)c1`, the values for the negative-log IC50 (pIC50) on Galanin receptor type 1 [4] and at Galanin receptor type 2 were 5.16 and 5.38, respectively. For the same molecule, the inhibition in test [2] and in test [3] was more than 50% in each case.
Take `COc1ccc(Nc2cc(Nc3cccc(OC(F)(F)F)c3)nc(NC3CCCCC3)n2)cc1`: the pIC50 on Galanin receptor type 1 [4] was 5.17; at Galanin receptor type 2, 6.26. The inhibition in test [2] and in test [3] was more than 50% in each case.
The molecule `COc1ccc(Nc2nc(Nc3ccc(F)cc3C)cc(N3CCCCC3)n2)cc1` had a pIC50 on Galanin receptor type 2 of 6.01. The IC50 result at Galanin receptor type 1 [1] is recorded as “Not Active”. The inhibition in test [2] and in test [3] was more than 50% throughout.
In the case of `Cc1ccc(C)c(Nc2cc(N3CCCCC3)nc(N3CCCN(c4ncccc4C(F)(F)F)CC3)n2)c1`, the negative logarithm of the IC50 (pIC50) at Galanin receptor type 1 [4] was 5.41; on Galanin receptor type 2, 5.68. Moreover, the inhibition in test [2] and in test [3] was more than 50% throughout.
Molecule `COc1ccc(Nc2nc(NCc3cccc(C(F)(F)F)c3)cc(N3CCCCC3)n2)cc1` gave a pIC50 at Galanin receptor type 2 of 5.71. The IC50 entry at Galanin receptor type 1 [1] is “Not Active”. Also, the inhibition in test [2] and in test [3] was more than 50% each time.
At Galanin receptor type 2, `COc1ccc(Nc2nc(Nc3cccc(F)c3C)cc(N3CCCCC3)n2)cc1` gave a pIC50 of 6.42. In addition, the IC50 result on Galanin receptor type 1 [1] is on record as “Not Active”. Also, the inhibition in test [2] and in test [3] was more than 50% throughout.
For `COc1ccc(Nc2nc(Nc3cccc(OC(F)(F)F)c3)cc(N3CCCCC3)n2)cc1`, the pIC50 on Galanin receptor type 2 was 6.42. Besides, the IC50 entry at Galanin receptor type 1 [1] was “Not Active”. The inhibition in test [2] and in test [3] was more than 50% throughout.
On to `c1ccc(Nc2cc(NCc3ccc4c(c3)OCO4)nc(N3CCCCC3)n2)cc1`, for which the negative logarithm of the IC50 (pIC50) at Galanin receptor type 2 is 5.43. For the same molecule, the IC50 entry at Galanin receptor type 1 [1] is on record as “Not Active”. For the same molecule, the inhibition in test [2] and in test [3] was more than 50% in each case.
Take `COc1ccc(Nc2cc(Nc3ccc(OC(F)F)cc3)nc(NC3CCCCC3)n2)cc1`: the figures for the pIC50 at Galanin receptor type 1 [4] and at Galanin receptor type 2 were 4.56 and 4.90, respectively. Further, the inhibition in test [2] and in test [3] was more than 50% each time.
Consider `COc1ccc(Nc2cc(Nc3ccc(OC(F)(F)F)cc3)nc(NC3CCCCC3)n2)cc1`, for which the results for the pIC50 on Galanin receptor type 1 [4] and on Galanin receptor type 2 were 5.23 and 5.97, respectively. For the same molecule, the inhibition in test [2] and in test [3] was more than 50% each time.
`COc1ccc(Nc2nc(Nc3ccc(OC)c(F)c3)cc(N3CCN(c4ccccc4)CC3)n2)cc1`: the pIC50 was 5.17 at Galanin receptor type 1 [4] and 4.60 at Galanin receptor type 2. In addition, the inhibition in test [2] and in test [3] was more than 50% throughout.
Take `COc1ccc(Nc2nc(Nc3ccc(OC)c(F)c3)cc(N3CCCCCC3)n2)cc1`: the pIC50 on Galanin receptor type 1 [4] is 5.26; at Galanin receptor type 2 it was 6.11. Also, the inhibition in test [2] and in test [3] was more than 50% each time.
On Galanin receptor type 2, `COc1ccc(Nc2nc(Nc3ccc(OC(F)(F)F)cc3)cc(N3CCCCC3)n2)cc1` showed a pIC50 of 6.48. In addition, the IC50 entry at Galanin receptor type 1 [1] is “Not Active”. For the same molecule, the inhibition in test [2] and in test [3] was more than 50% throughout.
Turning to `COc1ccc(Nc2nc(Nc3ccc(C(F)(F)F)cc3)cc(N3CCCCC3)n2)cc1`, the pIC50 on Galanin receptor type 2 is 6.11. Also, at Galanin receptor type 1 [1], the IC50 result is recorded as “Not Active”. The inhibition in test [2] and in test [3] was more than 50% throughout.

These data come from ChEMBL document CHEMBL1921679, “Synthesis and biological evaluation of novel pyrimidine derivatives as sub-micromolar affinity ligands of GalR2” (Bioorg Med Chem Lett, 2011).
